Reference: ChEMBL document CHEMBL3425427, “Pyrido[4,3-e][1,2,4]triazolo[4,3-a]pyrazines as Selective, Brain Penetrant Phosphodiesterase 2 (PDE2) Inhibitors” (ACS Med Chem Lett, 2015)

What was measured:
[1] = Dissociation constant, pKa of the compound; type: physicochemical
[2] = Unbound fraction in Sprague-Dawley rat brain homogenates at 10 mg/kg, sc after 5 hrs at 37 degC by rapid equilibrium dialysis; type: ADME, organism-based; design: dose 10 mg/kg, route subcutaneous; conditions: brain homogenate
In short: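 Unbound fraction measured in rat brain homogenate by rapid equilibrium dialysis, 5 h incubation at 37 °C.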

[3] = Drug level in Sprague-Dawley rat brain homogenates at 10 mg/kg, sc after 1 hr; type: ADME, organism-based; design: dose 10 mg/kg, route subcutaneous; conditions: read-out: Drug uptake
In short: (§1)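 Fed male Sprague-Dawley rats, n = 2 per time point, given 10 mg/kg s.c. in 20% HPβCD at pH 3.5−4. Brain and plasma levels taken 1 h after dosing; brain-to-plasma ratio computed from these.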

[4] = Ratio of drug level in brain to plasma of Sprague-Dawley rat at 10 mg/kg, sc after 1 hr; type: ADME, organism-based; design: dose 10 mg/kg, route subcutaneous; conditions: read-out: BPR; in short: as §1
[5] = tested on: Rattus norvegicus; experiment: In vivo PDE2 occupancy in Wistar rat assessed as inhibition of specific binding of [3H]-4-((1-(5-butoxypyridin-3-yl)-4-methyl-[1,2,4]triazolo[4,3-a]quinoxalin-8-yl)methyl)morpholine radiotracer at 10 mg/kg, sc and pre-treated with 2.5 mg/kg, sc PDE10 inhibitor MP10; type: functional
[6] = Drug metabolism in human liver microsomes at 1 uM incubated for 15 mins at 37 degC; type: ADME; conditions: read-out: Drug metabolism
In short: (§2)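 Compound at 1 μM incubated 15 min at 37 °C with human or rat liver microsomes; read-out is percent metabolized.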

[7] = Drug metabolism in rat liver microsomes at 1 uM incubated for 15 mins at 37 degC; type: ADME; conditions: read-out: Drug metabolism; in short: as §2
[8] = molecular target: T1, cAMP and cAMP-inhibited cGMP 3',5'-cyclic phosphodiesterase 10A (Rattus norvegicus, UniProt Q9QYJ6); experiment: Inhibition of 6-His-tagged rat recombinant PDE10A expressed in Sf9 cells using [3H]cAMP incubated for 60 mins by scintillation proximity assay
T1 sequence (Q9QYJ6 whole entry): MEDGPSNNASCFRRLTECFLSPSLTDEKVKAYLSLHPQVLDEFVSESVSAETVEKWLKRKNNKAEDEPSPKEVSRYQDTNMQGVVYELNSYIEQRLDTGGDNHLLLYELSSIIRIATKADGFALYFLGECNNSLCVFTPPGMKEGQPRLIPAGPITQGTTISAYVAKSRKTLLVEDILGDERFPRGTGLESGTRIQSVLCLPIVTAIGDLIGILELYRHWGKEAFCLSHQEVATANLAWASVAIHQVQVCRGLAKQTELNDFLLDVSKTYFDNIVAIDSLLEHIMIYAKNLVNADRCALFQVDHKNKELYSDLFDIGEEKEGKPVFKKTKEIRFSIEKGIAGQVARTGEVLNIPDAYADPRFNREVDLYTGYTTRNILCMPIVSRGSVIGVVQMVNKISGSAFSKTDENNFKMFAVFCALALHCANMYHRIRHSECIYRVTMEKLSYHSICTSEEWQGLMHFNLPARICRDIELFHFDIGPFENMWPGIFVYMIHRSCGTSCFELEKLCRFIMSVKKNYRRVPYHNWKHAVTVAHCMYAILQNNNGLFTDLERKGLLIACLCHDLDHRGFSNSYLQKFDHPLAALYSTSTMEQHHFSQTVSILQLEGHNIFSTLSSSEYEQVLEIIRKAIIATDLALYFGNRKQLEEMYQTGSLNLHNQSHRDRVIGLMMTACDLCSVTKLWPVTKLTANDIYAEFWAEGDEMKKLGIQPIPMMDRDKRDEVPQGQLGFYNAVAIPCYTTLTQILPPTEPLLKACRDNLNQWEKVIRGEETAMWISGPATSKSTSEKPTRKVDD

Row | SMILES | pKa [1] | fraction unbound at 5 h [2] | concentration at 1 h [3] [ng/g] | Kp at 1 h [4] | metabolised at 0.25 h, 1 µM [6] [%] | metabolised at 0.25 h, 1 µM [7] [%] | IC50 [8] [µM] | Occ [5] [%]
1 | CCCCOc1cncc(-c2nnc3c(C)nc4ccncc4n23)c1 |  | > 0.3 | 789 | 0.61 | 6 | 46 |  | 23
2 | COCCOc1ccc(Cl)c(-c2nnc3c(C)nc4ccncc4n23)c1 |  | 0.17 | 801 | 0.44 | 5 | 18 | 9.12 | 
3 | CCCCOc1ccc(Cl)c(-c2nnc3c(C)nc4ccncc4n23)c1 |  | 0.026 | 807 | 0.69 | 34 | 98 |  | 

Continued, in another order:

Row | pKa [1] | fraction unbound at 5 h [2] | concentration at 1 h [3] [ng/g] | Kp at 1 h [4] | metabolised at 0.25 h, 1 µM [6] [%] | metabolised at 0.25 h, 1 µM [7] [%] | IC50 [8] [µM] | SMILES | Occ [5] [%]
4 | 1 |  |  |  |  |  |  | Cc1nc2cccnc2n2c(-c3ccccc3Cl)nnc12 | 
5 |  |  |  |  | 3 | 11 | 8.91 | Cc1nc2ccncc2n2c(-c3cc(OC(F)(F)F)ccc3Cl)nnc12 | 
